# Reference: ChEMBL document CHEMBL4610092, “Cytotoxic Nitrogenated Azaphilones from the Deep-Sea-Derived Fungus Chaetomium globosum MP4-S01-7” (J Nat Prod, 2020)
# pIC50: −log10 of the molar value.
# Key:
# [1] = test system: AGS; experiment: Cytotoxicity against human AGS cells assessed as reduction in cell viability measured after 72 hrs by CCK8 assay; type: functional, cell-based
# Procedure, shortened: (§1)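 MGC803 or AGS cells (RPMI 1640, 10% FBS, 5% CO₂, 37 °C) plated at 3 × 10³ per well overnight, then exposed to 0.1–10 μM for 72 h. Viability was read by CCK8 absorbance at 450 nm, and IC₅₀ was calculated from the concentration series.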
# [2] = test system: MGC-803; experiment: Cytotoxicity against human MGC803 cells assessed as reduction in cell viability measured after 72 hrs by CCK8 assay; type: functional, cell-based; conditions: MGC-803, 72 h; procedure, shortened: as §1
# [3] = test system: MGC-803; experiment: Cell cycle arrest in human MGC803 cells assessed as increase in accumulation at G1-phase measured after 24 hrs by propidium iodide staining based flow cytometry; type: functional
# [4] = test system: MGC-803; experiment: Cell cycle arrest in human MGC803 cells assessed as accumulation at S-phase at 0.5 uM measured after 24 hrs by propidium iodide staining based flow cytometry (reference value: 33%); type: functional
# [5] = test system: MGC-803; experiment: Induction of apoptosis in human MGC803 cells assessed as early apoptotic cells at 5 uM measured after 48 hrs FITC-A/PE-A staining based flow cytometry (reference value: 0.59 to 3.54%); type: functional
# [6] = test system: MGC-803; experiment: Induction of apoptosis in human MGC803 cells assessed as early apoptotic cells at 0.2 uM measured after 48 hrs FITC-A/PE-A staining based flow cytometry (reference value: 0.59 to 3.54%); type: functional
# [7] = test system: MGC-803; experiment: Induction of apoptosis in human MGC803 cells assessed as necrotic cells at 1 uM measured after 48 hrs FITC-A/PE-A staining based flow cytometry (reference value: 0.9 to 2.18%); type: functional
# [8] = test system: AGS; experiment: Induction of apoptosis in human AGS cells assessed as necrotic cells at 0.5 uM measured after 48 hrs FITC-A/PE-A staining based flow cytometry (reference value: 1.35 to 2.69%); type: functional
# [9] = test system: AGS; experiment: Induction of apoptosis in human AGS cells assessed as early apoptotic cells at 5 uM measured after 48 hrs FITC-A/PE-A staining based flow cytometry (reference value: 1.77 to 2.91%); type: functional
# [10] = test system: MGC-803; experiment: Induction of apoptosis in human MGC803 cells assessed as necrotic cells at 0.5 uM measured after 48 hrs FITC-A/PE-A staining based flow cytometry (reference value: 0.9 to 2.18%); type: functional
# [11] = test system: MGC-803; experiment: Induction of apoptosis in human MGC803 cells assessed as viable cells at 0.2 uM measured after 48 hrs FITC-A/PE-A staining based flow cytometry (reference value: 94.89 to 96.41%); type: functional; conditions: MGC-803, 48 h, read-out: Activity
# [12] = test system: MGC-803; experiment: Cell cycle arrest in human MGC803 cells assessed as accumulation at S-phase at 0.2 uM measured after 24 hrs by propidium iodide staining based flow cytometry (reference value: 33%); type: functional
# [13] = test system: AGS; experiment: Induction of apoptosis in human AGS cells assessed as early apoptotic cells at 1 uM measured after 48 hrs FITC-A/PE-A staining based flow cytometry (reference value: 1.77 to 2.91%); type: functional
# [14] = test system: AGS; experiment: Induction of apoptosis in human AGS cells assessed as late apoptotic cells at 0.2 uM measured after 48 hrs FITC-A/PE-A staining based flow cytometry (reference value: 1.89 to 3.49%); type: functional
# [15] = test system: AGS; experiment: Induction of apoptosis in human AGS cells assessed as necrotic cells at 0.2 uM measured after 48 hrs FITC-A/PE-A staining based flow cytometry (reference value: 1.35 to 2.69%); type: functional
# [16] = test system: AGS; experiment: Induction of apoptosis in human AGS cells assessed as viable cells at 5 uM measured after 48 hrs FITC-A/PE-A staining based flow cytometry (reference value: 92.05 to 93.85%); type: functional; conditions: read-out: Activity
# [17] = test system: AGS; experiment: Induction of apoptosis in human AGS cells assessed as viable cells at 1 uM measured after 48 hrs FITC-A/PE-A staining based flow cytometry (reference value: 92.05 to 93.85%); type: functional; conditions: read-out: Activity
# [18] = test system: MGC-803; experiment: Cell cycle arrest in human MGC803 cells assessed as accumulation at S-phase at 1 uM measured after 24 hrs by propidium iodide staining based flow cytometry (reference value: 33%); type: functional
# [19] = test system: MGC-803; experiment: Induction of apoptosis in human MGC803 cells assessed as late apoptotic cells at 5 uM measured after 48 hrs FITC-A/PE-A staining based flow cytometry (reference value: 0.67 to 0.82%); type: functional
# [20] = test system: MGC-803; experiment: Induction of apoptosis in human MGC803 cells assessed as early apoptotic cells at 0.5 uM measured after 48 hrs FITC-A/PE-A staining based flow cytometry (reference value: 0.59 to 3.54%); type: functional
# [21] = test system: MGC-803; experiment: Induction of apoptosis in human MGC803 cells assessed as viable cells at 1 uM measured after 48 hrs FITC-A/PE-A staining based flow cytometry (reference value: 94.89 to 96.41%); type: functional; conditions: MGC-803, 48 h, read-out: Activity
# [22] = test system: MGC-803; experiment: Induction of apoptosis in human MGC803 cells measured after 48 hrs FITC-A/PE-A staining based flow cytometry; type: functional, cell-based
# [23] = test system: MGC-803; experiment: Cell cycle arrest in human MGC803 cells assessed as accumulation at G2/M-phase at 1 uM measured after 24 hrs by propidium iodide staining based flow cytometry (reference value: 22%); type: functional
# [24] = test system: MGC-803; experiment: Cell cycle arrest in human MGC803 cells assessed as accumulation at G2/M-phase at 0.5 uM measured after 24 hrs by propidium iodide staining based flow cytometry (reference value: 22%); type: functional
# [25] = test system: MGC-803; experiment: Cell cycle arrest in human MGC803 cells assessed as accumulation at G1-phase at 1 uM measured after 24 hrs by propidium iodide staining based flow cytometry (reference value: 45%); type: functional
# [26] = test system: MGC-803; experiment: Induction of apoptosis in human MGC803 cells assessed as late apoptotic cells at 1 uM measured after 48 hrs FITC-A/PE-A staining based flow cytometry (reference value: 0.67 to 0.82%); type: functional
# [27] = test system: AGS; experiment: Induction of apoptosis in human AGS cells assessed as necrotic cells at 1 uM measured after 48 hrs FITC-A/PE-A staining based flow cytometry (reference value: 1.35 to 2.69%); type: functional
# [28] = test system: AGS; experiment: Induction of apoptosis in human AGS cells measured after 48 hrs FITC-A/PE-A staining based flow cytometry; type: functional, cell-based
# [29] = test system: AGS; experiment: Induction of apoptosis in human AGS cells assessed as early apoptotic cells at 0.2 uM measured after 48 hrs FITC-A/PE-A staining based flow cytometry (reference value: 1.77 to 2.91%); type: functional
# [30] = test system: MGC-803; experiment: Induction of apoptosis in human MGC803 cells assessed as necrotic cells at 5 uM measured after 48 hrs FITC-A/PE-A staining based flow cytometry (reference value: 0.9 to 2.18%); type: functional
# [31] = test system: MGC-803; experiment: Induction of apoptosis in human MGC803 cells assessed as late apoptotic cells at 0.2 uM measured after 48 hrs FITC-A/PE-A staining based flow cytometry (reference value: 0.9 to 2.18%); type: functional
# [32] = test system: MGC-803; experiment: Induction of apoptosis in human MGC803 cells assessed as late apoptotic cells at 0.5 uM measured after 48 hrs FITC-A/PE-A staining based flow cytometry (reference value: 0.9 to 2.18%); type: functional
# [33] = test system: MGC-803; experiment: Induction of apoptosis in human MGC803 cells assessed as viable cells at 0.5 uM measured after 48 hrs FITC-A/PE-A staining based flow cytometry (reference value: 94.89 to 96.41%); type: functional; conditions: MGC-803, 48 h, read-out: Activity
# [34] = test system: AGS; experiment: Induction of apoptosis in human AGS cells assessed as late apoptotic cells at 5 uM measured after 48 hrs FITC-A/PE-A staining based flow cytometry (reference value: 1.89 to 3.49%); type: functional
# [35] = test system: MGC-803; experiment: Cell cycle arrest in human MGC803 cells assessed as accumulation at G2/M-phase at 0.2 uM measured after 24 hrs by propidium iodide staining based flow cytometry (reference value: 22%); type: functional
# [36] = test system: AGS; experiment: Induction of apoptosis in human AGS cells assessed as late apoptotic cells at 1 uM measured after 48 hrs FITC-A/PE-A staining based flow cytometry (reference value: 1.89 to 3.49%); type: functional
# [37] = test system: AGS; experiment: Induction of apoptosis in human AGS cells assessed as viable cells at 0.2 uM measured after 48 hrs FITC-A/PE-A staining based flow cytometry (reference value: 92.05 to 93.85%); type: functional; conditions: read-out: Activity
# [38] = test system: AGS; experiment: Induction of apoptosis in human AGS cells assessed as viable cells at 0.5 uM measured after 48 hrs FITC-A/PE-A staining based flow cytometry (reference value: 92.05 to 93.85%); type: functional; conditions: read-out: Activity
# [39] = test system: MGC-803; experiment: Induction of apoptosis in human MGC803 cells assessed as viable cells at 5 uM measured after 48 hrs FITC-A/PE-A staining based flow cytometry (reference value: 94.89 to 96.41%); type: functional; conditions: MGC-803, 48 h, read-out: Activity
# [40] = test system: MGC-803; experiment: Induction of apoptosis in human MGC803 cells assessed as necrotic cells at 0.2 uM measured after 48 hrs FITC-A/PE-A staining based flow cytometry (reference value: 0.9 to 2.18%); type: functional
# [41] = test system: AGS; experiment: Induction of apoptosis in human AGS cells assessed as necrotic cells at 5 uM measured after 48 hrs FITC-A/PE-A staining based flow cytometry (reference value: 1.35 to 2.69%); type: functional
# [42] = test system: MGC-803; experiment: Cell cycle arrest in human MGC803 cells assessed as accumulation at G1-phase at 0.2 uM measured after 24 hrs by propidium iodide staining based flow cytometry (reference value: 45%); type: functional
# [43] = test system: AGS; experiment: Induction of apoptosis in human AGS cells assessed as early apoptotic cells at 0.5 uM measured after 48 hrs FITC-A/PE-A staining based flow cytometry (reference value: 1.77 to 2.91%); type: functional
# [44] = test system: MGC-803; experiment: Cell cycle arrest in human MGC803 cells assessed as accumulation at G1-phase at 0.5 uM measured after 24 hrs by propidium iodide staining based flow cytometry (reference value: 45%); type: functional
# [45] = test system: MGC-803; experiment: Induction of apoptosis in human MGC803 cells assessed as early apoptotic cells at 1 uM measured after 48 hrs FITC-A/PE-A staining based flow cytometry (reference value: 0.59 to 3.54%); type: functional
# [46] = test system: AGS; experiment: Induction of apoptosis in human AGS cells assessed as late apoptotic cells at 0.5 uM measured after 48 hrs FITC-A/PE-A staining based flow cytometry (reference value: 1.89 to 3.49%); type: functional
smiles,measurement,setting,value
C/C=C(\C)C(=O)C1=C2C3=CN(CC=C(C)C)C(/C=C/[C@@H](C)CC)=CC3=C(Cl)C(=O)[C@@]2(C)OC1=O,pIC50,[1],5.70
same,pIC50,[2],5.17
CC[C@H](C)/C=C/C1=CC2=C(Cl)C(=O)[C@@]3(C)OC(=O)C(C(=O)[C@H](C)[C@@H](C)O)=C3C2=CN1CC=C(C)C,pIC50,[1],5.19
same,pIC50,[2],5.57
CCC(=O)C1=C2C3=CN(CC=C(C)C)C(/C=C/[C@@H](C)CC)=CC3=C(Cl)C(=O)[C@@]2(C)OC1=O,pIC50,[1],< 5.00
same,pIC50,[2],5.24
CC[C@H](C)/C=C/C1=CC2=C(Cl)C(=O)[C@@]3(C)OC(=O)C(C(=O)[C@@H](C)[C@@H](C)O)=C3C2=CN1C/C=C(\C)CCC=C(C)C,Activity,[3],Dose-dependent effect
same,Activity,[4],28%
same,Activity,[5],6.2%
same,Activity,[6],2.96%
same,Activity,[7],6.01%
same,Activity,[8],2.85%
same,Activity,[9],1.86%
same,Activity,[10],3.23%
same,viability at 0.2 µM,[11],90.7%
same,Activity,[12],30%
same,Activity,[13],16.5%
same,Activity,[14],2.69%
same,Activity,[15],1.37%
same,viability at 5 µM,[16],8.93%
same,viability at 1 µM,[17],45%
same,Activity,[18],32%
same,Activity,[19],68.63%
same,Activity,[20],2.65%
same,pIC50,[1],6.21
same,viability at 1 µM,[21],71.7%
same,Activity,[22],Dose-dependent effect
same,Activity,[23],9.4%
same,Activity,[24],24%
same,Activity,[25],58%
same,Activity,[26],18.17%
same,Activity,[27],3.36%
same,Activity,[28],Dose-dependent effect
same,Activity,[29],2.78%
same,pIC50,[2],6.34
same,Activity,[30],5.03%
same,Activity,[31],2.23%
same,Activity,[32],2.85%
same,viability at 0.5 µM,[33],91.3%
same,Activity,[34],86.77%
same,Activity,[35],23%
same,Activity,[36],35.16%
same,viability at 0.2 µM,[37],93.2%
same,viability at 0.5 µM,[38],88.2%
same,viability at 5 µM,[39],20.1%
same,Activity,[40],4.06%
same,Activity,[41],2.44%
same,Activity,[42],48%
same,Activity,[43],5.89%
same,Activity,[44],48%
same,Activity,[45],4.16%
same,Activity,[46],3.01%
C/C=C(\C)C(=O)C1=C2C3=COC(/C=C/[C@@H](C)CC)=CC3=C(Cl)C(=O)[C@@]2(C)OC1=O [CHAETOVIRIDIN E],pIC50,[1],< 5.00
same,pIC50,[2],< 5.00
C/C=C(\C)C(=O)C1=C2C3=CN(C/C=C(\C)CCC=C(C)C)C(/C=C/[C@@H](C)CC)=CC3=C(Cl)C(=O)[C@@]2(C)OC1=O,pIC50,[1],6.92
same,pIC50,[2],6.14
